High-throughput results deposited in PubChem by several laboratories.
Sampled rows, rich in hits. Any-hit rate of the full collection: about 3.9%.
HSF-1 act: increases HSF-1 driven luciferase reporter signal. NIH3T3-HGL HSF-1 luciferase reporter, MG132, 8 h; 100% = twice DMSO control signal. activation, % at 9 µM. 300,000 compounds, 1.7% hits. AID 504408;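 active means mean replicate activation of at least 50% with a set share of replicates each reaching 50%; inconclusive means only one of those two conditions met; inactive means mean below 50% and too few replicates reaching it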
core dimer inh: HCV core protein dimerization inhibition; TR-FRET GST/Flag-core106 dimerization, 1536-well; inhibition, % at 5 µM; 300,000 compounds, 0.33% hits;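 active means inhibition above the mean of all tested compounds plus 3 SD, set per screening campaign, cut at about 45% in these data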
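test system = GST/Flag-tagged HCV core106 proteins | probe or stimulus = Eu donor and XL665 acceptor anti-tag antibodies | times = compound-protein-antibody incubation 4 h at 22.5 °C | signal = TR-FRET, excitation 340 nm, emission 617 and 671 nm | measure = percent inhibition of core106 dimerization signal | controls = wells lacking GST-core106 and wells with excess unlabelled core106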
HCV NS3 hel inh: inhibitors of Hepatitis C virus NS3 helicase; NS3 helicase DNA unwinding, Cy5 molecular beacon fluorescence; inhibition, % at 10.9 µM; 290,000 compounds, 0.56% hits;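 active means inhibition above the mean of all tested compounds plus 3 SD, set per campaign, cut at about 35% in these data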
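test system = hepatitis C virus NS3 helicase domain fragment enzyme | reagent = annealed dual-labelled DNA beacon duplex, ATP-started | times = 1 h at 25 °C | detection = Cy5 fluorescence, 0 and 60 min reads | read-out basis = percent inhibition from t60/t0 fluorescence ratio | control set = DMSO and thioflavine S | replication = one well per compound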
HSF1 inhib: HSF1 inhibition; 300,000 compounds, 0.77% hits; activity change, negative = inhibition, % at 7.5 µM (by protocol); AID 2098; NIH3T3-HGL HSE-luciferase, MG132-induced, luminescence 8 h; active compounds read low;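 active means more than half of replicate wells show activity change below -50%, luminescence cut by over half; inconclusive means some wells, but at most half, below -50%; inactive means no replicate well below -50%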;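 further: luciferase reports HSF-1 transcriptional activity via heat shock element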
FID counter: displaces DNA intercalator in HCV helicase counter-screen; DNA fluorescent intercalator displacement, fluorescence; inhibition, % at 7.9 µM; 290,000 compounds, 0.17% hits; in the data active means inhibition above about 37%;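 further: higher means more ethidium bromide displaced from hairpin DNA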
HSP90 inh: blocks HSP90-mediated luciferase refolding in reticulocyte lysate. inhibition, % at 5.6 µM. AID 1789. Rabbit reticulocyte lysate, luciferase refolding luminescence, 3 h. 290,000 compounds, 0.91% hits;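 active means inhibition above the screen-wide mean plus 3 SD, computed separately per campaign, cut at about 16% in these data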;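 further: inhibitors lower the luminescence because luciferase stays unfolded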
HSP90 inh confirm: HSP90 inhibition, confirmation assay; shares compounds with HSP90 inh; rabbit reticulocyte lysate, luciferase refolding luminescence, 3 h; inhibition, % at 5.9 µM; 2,300 compounds, 64% hits; AID 1846; in the data active means inhibition above about 18%
FLuc counter: firefly luciferase inhibition, HSP90 counter-screen; 2,300 compounds, 48% hits; shares compounds with HSP90 inh; purified native firefly luciferase, luminescence; inhibition, % at 5.9 µM;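 active means inhibition above the mean inhibition of all tested sample wells plus 3 SD, cut at about 10% in these data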
Target sequence (P08659 whole entry, looked up): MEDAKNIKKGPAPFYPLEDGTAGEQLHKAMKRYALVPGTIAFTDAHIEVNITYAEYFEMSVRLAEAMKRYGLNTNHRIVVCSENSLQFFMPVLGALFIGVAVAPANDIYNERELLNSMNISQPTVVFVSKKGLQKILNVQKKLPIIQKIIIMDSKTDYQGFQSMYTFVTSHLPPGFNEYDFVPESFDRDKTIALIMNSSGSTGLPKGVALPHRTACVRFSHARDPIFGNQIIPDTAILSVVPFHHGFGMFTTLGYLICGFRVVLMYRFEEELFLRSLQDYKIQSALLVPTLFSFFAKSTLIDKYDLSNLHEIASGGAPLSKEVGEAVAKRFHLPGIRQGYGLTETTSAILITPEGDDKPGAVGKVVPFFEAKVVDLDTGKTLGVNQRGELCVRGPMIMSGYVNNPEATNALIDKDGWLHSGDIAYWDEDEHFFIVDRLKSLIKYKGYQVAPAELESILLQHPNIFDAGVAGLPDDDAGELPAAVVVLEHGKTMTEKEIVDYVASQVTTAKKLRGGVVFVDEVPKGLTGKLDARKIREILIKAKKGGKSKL
Large screens that a line does not name were inactive (follow-up assays come after a bar, where shown).

O=C(NN=C1CCCC1)c1ccc([N+](=O)[O-])cc1	none
CC1CCN(c2nc3ccc(C(=O)O)cc3s2)CC1	HSF1 inhib -83.1, HSP90 inh 96.7 | HSP90 inh confirm 100.3 | FLuc counter 92.5
Cc1cc(C(=O)CSc2ccc(F)cc2)cc(C)c1OC(=S)N(C)C	HSF1 inhib -61.9, HSP90 inh 75.4 | HSP90 inh confirm 70.0 | FLuc counter 73.9
C/C(=N\Nc1ccc(Cl)c(C(=O)O)c1)c1ccc(N2CCOCC2)cc1	HSP90 inh 17.6 | HSP90 inh confirm inactive | FLuc counter inactive
Cc1c(C)c2ccc(OCc3ccc(C(=O)O)o3)c(C)c2oc1=O	HSP90 inh 75 | HSP90 inh confirm 87 | FLuc counter 45
CCCC(C(=O)NCCC(C)C)N(Cc1ccccc1Cl)C(=O)c1snc(C(N)=O)c1N (stereo unspecified)	HSP90 inh 17.0 | HSP90 inh confirm inactive | FLuc counter inactive
COc1ccc(-n2nc3cc(C)c(N)c(Br)c3n2)cc1	none
O=C1COc2ccc3ccccc3c21	HSP90 inh 24.9 | HSP90 inh confirm inactive | FLuc counter inactive
CC(C)(C)c1ccc(C(=O)Nc2ccc(C=C(C#N)C#N)cc2)cc1	HSP90 inh 39 | HSP90 inh confirm 45 | FLuc counter inactive
Cc1noc(C(=O)Nc2cccnc2Cl)c1Cl	none (no result: core dimer inh)
Cc1ccc(C(=O)O/N=C(\N)c2ccccn2)c(C)c1	HSF1 inhib -89.1, HSP90 inh 91.6 | HSP90 inh confirm 96.9 | FLuc counter 93.6
CCCCn1c(SCC(=O)NCc2ccc(OC)c(C(=O)O)c2)nc2cc(S(N)(=O)=O)ccc21	none
Cc1[nH]n(-c2ccccc2)c(=O)c1C(c1cccc([N+](=O)[O-])c1O)c1c(C)[nH]n(-c2ccccc2)c1=O	HSP90 inh 23.9 | HSP90 inh confirm inactive | FLuc counter inactive
Fc1cccc(/C=N/Nc2nncc3ccccc23)c1	HSP90 inh 29 | HSP90 inh confirm 51 | FLuc counter 41
CCOc1cc(C2C3=C(CCCC3=O)N(CC(=O)O)C3=C2C(=O)CCC3)ccc1OC	none
COc1ccccc1NS(=O)(=O)c1cc(NC(=O)c2ccco2)ccc1N1CCOCC1	none
Fc1ccc(-c2nnc(NC3=NCCCCC3)o2)cc1	HSP90 inh 72.9 | HSP90 inh confirm 81.5 | FLuc counter 75.6
COc1ccc(-c2cc(-c3ccc(O)cc3)nc(N)c2C#N)cc1	none
CN1C(=O)/C(=C/c2cc(N=Nc3ccccc3)ccc2O)SC1=S	none
c1ccc2c(c1)[nH]c1c(NCC3CCCO3)ncnc12 (stereo unspecified)	HSP90 inh 32 | HSP90 inh confirm inactive | FLuc counter inactive
Nc1ccc2c(c1)C(=O)c1ccccc1-2	none (no result: HCV NS3 hel inh, FID counter, HSP90 inh)
O=C(CCN1CCOCC1)c1ccc2c(c1)OCCO2	none
CCN(C=NC1=NN(c2cccc(C(F)(F)F)c2)CC1)CC	HSP90 inh 21.9 | HSP90 inh confirm inactive | FLuc counter inactive
O=C(CCCC(=O)Nc1ccccc1Br)N/N=C/c1c(F)cccc1Cl	none
O=C(Nc1ccccn1)c1cc2ccccc2o1	HSP90 inh 69.1 | HSP90 inh confirm 80.4 | FLuc counter 77.5
Cc1cc(NC(=O)c2ccc3c(c2)OCCO3)no1	HSP90 inh 27 | HSP90 inh confirm 58 | FLuc counter 49
Cc1cccc(CCN(C(=O)Cc2cccs2)C(C(=O)NC2CCCCC2)c2cccnc2)c1 (stereo unspecified)	HSP90 inh 25 | HSP90 inh confirm inactive | FLuc counter inactive
O=C1c2ccccc2C(=O)c2[nH]c(=O)[nH]c21	HSP90 inh 24 | HSP90 inh confirm 19 | FLuc counter inactive
CCOC(=O)N1CCC(NC(=O)CS(=O)Cc2nc(-c3ccc(C)cc3)oc2C)CC1 (stereo unspecified)	none
Cc1cc2nc(-c3ccc[nH]c3=O)[nH]c2cc1C	HSP90 inh 67.6 | HSP90 inh confirm 79.6 | FLuc counter 65.4
COc1cccc(/C=N/NC(=O)c2[nH]c(C)c(C(=O)N/N=C/c3cccc(OC)c3O)c2C)c1O	HSP90 inh 32 | HSP90 inh confirm inactive | FLuc counter inactive
Fc1ccc(NC2=NCCCCC2)cc1	none
O=C(Nc1nc2ccccc2[nH]1)c1cccc(F)c1	HSP90 inh 26.2 | HSP90 inh confirm 29.8 | FLuc counter 11.8
COc1ccc(-c2cn3c(C)c(C(=O)Nc4cccc(C)n4)sc3n2)cc1	HSP90 inh 76.8 | HSP90 inh confirm 73.1 | FLuc counter inactive
O=C(Nc1nccs1)c1cccc2ccccc12	none
O=C(Nc1cc(Cl)ccc1Cl)c1cc(-c2ccco2)on1	none
O=C(NCc1ccco1)c1ccc(=O)oc1	none
O=c1[nH]c(/C=C/c2ccc3c(c2)OCO3)c([N+](=O)[O-])c(=O)[nH]1	none
CC(=O)NN1C(=O)c2ccc3c4c(ccc(c24)C1=O)C(=O)N(NC(C)=O)C3=O	HSP90 inh 44.7 | HSP90 inh confirm 29.6 | FLuc counter inactive
C[C@@H](C(=O)Nc1ccc2c(c1)OCCO2)n1c(=O)[nH]c2ccccc2c1=O	HSF1 inhib -77.2, HSP90 inh 53.6 | HSP90 inh confirm 65.7 | FLuc counter 68.7
CC(=O)N(C1=C(N2CCOCC2)C(=O)c2ccccc2C1=O)c1ccc(C(=O)O)cc1	HSP90 inh 24.3 | HSP90 inh confirm inactive | FLuc counter inactive
CN1Cc2sc(NC(=S)NC(=O)c3ccccc3)c(C#N)c2CC1(C)C	HSF1 inhib -77.0, HSP90 inh 17.3 | HSP90 inh confirm 31.1 | FLuc counter 15.3
O=C(O)C1CC=CCC1C(=O)Nc1ccc2c(c1)OCCO2 (stereo unspecified)	HSF1 inhib -62, HSP90 inh 38 | HSP90 inh confirm inactive | FLuc counter inactive
CC(=O)N(C)c1ccc(N=Nc2c(C)[nH]n(C(N)=S)c2=O)cc1	HSF-1 act 53.3, HSP90 inh 20.4 | HSP90 inh confirm inactive | FLuc counter inactive
COc1ccc(C2C(C#N)=C(C)NC3=C2C(=O)c2ccccc23)cc1 (stereo unspecified)	none
COc1ccc(S(=O)(=O)N2CCCC(C(=O)NCc3ccco3)C2)cc1Cl (stereo unspecified)	none
Cc1sc(NC(=O)CCl)c(C(=O)c2ccccc2)c1C	none
COc1ccc(N2C(=NC(=O)C3CC3)SC3CS(=O)(=O)CC32)cc1Cl (stereo unspecified)	none
